The results in this text go back to paper PMC11342948 (International Journal of Nanomedicine, 2024).

The subject of data set [1] is MPTP-induced PD model. The data set can be described thus: Behavioral assays. Type of data set: in vivo, C57BL/6J mice. The procedure, abridged:
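Male C57BL/6J mice (8 weeks, 22–25 g), 12 per cohort, given MPTP 30 mg/kg/day i.p. in 0.9% saline for 5 days, with daily i.v. test compound (13 mg/kg, free or liposomal), L-Dopa 4.95 mg/kg or saline. On day 16: 10-min video-tracked open field (50 cm box, 30×30 cm centre) and vertical pole descent (1.5 cm × 55 cm, head up; T-turn, T-total). n=8, mean ± SD.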

Data set [2] deals with MPTP-induced PD model. Nature of the data set: Oxidative stress assay in the striatum. To be noted: vs MPTP cohort. Type of data set: in vivo, C57BL/6J mice. The procedure, abridged:
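The MPTP mouse model used male C57BL/6J mice given 30 mg/kg/day i.p. for 5 days, with daily i.v. test compound at 13 mg/kg. After day-16 behaviour and perfusion, striatum was homogenised in 1% triton (1 g/9 mL) and spun at 15294 g, 4°C, 10 min. SOD, GSH-PX and MDA in the supernatant were measured with commercial kits per the manufacturer.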

The test system of data set [3] is MPTP-induced PD model. Nature of the data set: Dopamine and its metabolites in the striatum. The format is in vivo, C57BL/6J mice. The settings on record: for dopamine levels: L-Dopa 4.95 mg/kg, ECH 13 mg/kg.
For data set [4], the system named is MPTP-induced PD model. Nature of the data set: Tyrosine hydroxylase immunohistochemical staining. The format is in vivo, C57BL/6J mice. The procedure, abridged: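 In the same MPTP model (30 mg/kg/day i.p., 5 days; daily i.v. test compound), perfused brains were cut into 5 μm coronal sections. These were incubated with rabbit polyclonal anti-TH (1:400, PBS) overnight at 4°C, then HRP secondary (1:200), with DAB detection. Striatal TH fiber immunoreactivity was quantified by image analysis. TH-positive neurons were counted in every sixth section through the substantia nigra.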

The subject of a further data set is bEnd.3 monolayer. Nature of the data set: In vitro BBB penetration, transwell model. The settings on record: 2 μg/mL.
The nature of data set [5]: Evans blue BBB integrity test. The settings on record: Evans blue 50 mg/kg intravenously, 30 minutes. Type of data set: in vivo, mice.
Where [6] appears, read: open-field test, day 16, vs MPTP-treated mice.
[7] abbreviates: pole test, day 16, vs MPTP-treated cohort.

For `N[C@@H](Cc1ccc(O)c(O)c1)C(=O)O` [L-Dopa, levodopa], in the data set with MPTP-induced PD model [1] (setting [6]), the average speed entry is given as “increased”, the “movement within the central area” value was “significantly improved”, the “percentage of time spent in the center” value is on record as “increased” and the time spent immobile entry was “decreasing”. The total distance traveled result in the data set on MPTP-induced PD model [1] (setting [6]) was “increased”. Further, in the data set on MPTP-induced PD model [1] (setting [7]), the T-total entry is reported as “significantly reduced” and the T-turn entry is listed as “significantly reduced”. For the same molecule, in the data set on MPTP-induced PD model [2], the GSH-PX levels result is reported as “significantly elevated”, the MDA levels result is listed as “reducing” and the SOD levels entry is reported as “significantly elevated”. In the data set on MPTP-induced PD model [3], the “DOPAC levels, increase compared to the MPTP cohort” value is on record as 1.59 fold and the “HVA levels, increase compared to the MPTP cohort” value came to 1.63 fold. Further, the dopamine levels in the data set on MPTP-induced PD model [3] (MPTP 30 mg/kg i.p. five days) is 1.27 ± 0.09 ng/mg of wet striatum tissue. The “MPTP-induced reduction in TH immunoreactivity in the striatum” value in the data set with MPTP-induced PD model [4] (striatum) is listed as “effectively counteracted”. Besides, the “TH-positive neuron counts in the substantia nigra” value in the data set on MPTP-induced PD model [4] (substantia nigra) is “partially restored”.

For the molecule `O=C([O-])c1ccccc1-c1c2ccc(=O)cc-2oc2cc([O-])ccc12.[Na+].[Na+]` [fluorescein sodium], in the data set on bEnd.3 monolayer, the apparent permeability coefficient was 6.92 ± 3.92×10^−6 cm/s.

With `CN1CC=C(c2ccccc2)CC1` [MPTP, 1-methyl-4-phenyl-1,2,3,6-tetrahydropyridine], in the data set on MPTP-induced PD model [3] (MPTP 30 mg/kg i.p. five days), the “dopamine levels, reduction compared to the control” value turned out to be 2.65 fold and the dopamine levels is 0.95 ± 0.15 ng/mg of wet striatum tissue. Moreover, the “BBB integrity (Evans blue levels in brain tissue)” value in data set [5] is listed as “did not compromise BBB integrity”.

Take Echinacoside [Free ECH]: in the data set with MPTP-induced PD model [3] (MPTP 30 mg/kg i.p. five days), the dopamine levels is 1.27 ± 0.36 ng/mg of wet striatum tissue. Further, in the data set on MPTP-induced PD model [4] (compared to the MPTP cohort / other treatments), the “neuroprotection (TH immunohistochemistry)” value is on record as “did not provide significant neuroprotection”.
